Compound activity deposited in PubChem BioAssay by Broad Institute.
PGC1a acetyl up – compounds raising PGC1a acetylation signal, primary screen, PGC1a modulator project, cell-based, U2OS, AlphaScreen, signal-increasing mode. overnight. activation, % at 15.6 µM. actives 0.21% (n = 350,000). AID 651723, 2012;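 active means every replicate reaching activation of at least 50%, whatever the mean replicate activation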;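 further: hits raise the AlphaScreen acetylation signal above neutral controls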
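System: Flag-PGC1a/GCN5 U2OS cells | Quantity: 7000 cells/well | Times: Overnight compound treatment, 37 °C | Measured by: AlphaScreen proximity luminescence, anti-acetyl-lysine antibody | Dosing: One concentration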
Of the large screens only hits and unclear results are named; the others gave an inactive call. Not all results are given here.

COCCSc1ccccc1C(=O)Nc1cc(C)on1	none
CN(C)C(=O)C[C@@H]1C=C[C@@H](NS(=O)(=O)c2ccccc2)[C@@H](CO)O1	none
CO[C@H]1CN(C)C(=O)c2cc(NS(C)(=O)=O)ccc2OC[C@H](C)N(C(=O)NC(C)C)C[C@H]1C	none
O=C(NC(=S)N1CCN(Cc2ccccc2)CC1)c1cccnc1	none
O=C(NCC[C@@H]1CC[C@H](NS(=O)(=O)Cc2ccccc2)[C@H](CO)O1)C1CCC1	none
Cc1ccccc1-c1ccc2c(c1)O[C@H](CN(C)Cc1ccncc1)[C@@H](C)CN([C@@H](C)CO)S2(=O)=O	PGC1a acetyl up 57.3
Cc1ccc(C(=O)Cn2c(C(=O)OCCO)cc3ccccc32)cc1	PGC1a acetyl up 65.3
O=C(NC(=S)Nc1ccc(CN2CCCCC2)cc1)c1cc2ccccc2o1	none
CC(C)C(NC(=O)c1ccc(C(C)(C)C)cc1)C(=O)O (centres undefined)	none
COc1ccc(S(=O)(=O)N(C)C[C@@H]2Oc3cc(C#CC4CC4)ccc3S(=O)(=O)N([C@H](C)CO)C[C@@H]2C)cc1	PGC1a acetyl up 56.4
CC(C)c1ccc(/C=N/n2nnnc2Nc2ccccc2)cc1	none
COc1ccc(OCC(=O)NNC(=O)c2c(-c3ccccc3Cl)noc2C)cc1	none
O=[N+]([O-])c1ccc(N2CCN(CC3CCCCC3)CC2)cc1	PGC1a acetyl up 63.2
O=C(CCNNC(=O)c1ccncc1)NCc1ccccc1	none
Cn1cccc1CC(=O)N/N=C/c1cc([N+](=O)[O-])ccc1Cl	none
Cc1ccc(S(=O)(=O)N(C)C[C@H]2Oc3cc(C#Cc4ccncc4)ccc3S(=O)(=O)N([C@H](C)CO)C[C@H]2C)cc1	none
COc1ccc(S(=O)(=O)Nc2ccc3c(c2)C(=O)N([C@H](C)CO)C[C@@H](C)[C@H](CN(C)C(=O)Nc2ccc(C(F)(F)F)cc2)OCCCC[C@@H](C)O3)cc1	none
O=C(Nc1cccc2[nH]ncc12)c1ccc(F)cc1	none
CCN(CC)CCOc1ccc(/C(=C(/Cl)c2ccccc2)c2ccccc2)cc1	PGC1a acetyl up 98.7
O=C(Nc1ccc(F)cc1)C1CCCN1S(=O)(=O)c1cccc2nsnc12 (centres undefined)	none
CC(C)C[C@H]1CNC(=S)N1CC1CCCN1C[C@H](Cc1ccccc1)N1C[C@H](Cc2ccc(O)cc2)N(CC2CCCCCC2)C1=S (some centres undefined)	none
C[C@H]1CCC/C=C/[C@@H]2C[C@H](O)C[C@H]2[C@H](O)[C@H](S(=O)c2ccc(O)cc2)CC(=O)O1 (some centres undefined)	none
CCOc1ccc(CN2CCNC(=O)C2CC(=O)NCc2ccccn2)cc1 (centres undefined)	none
CCCCC(O)(CCCC)C(=O)N/N=C(\C)c1ccc(Cl)cc1	none
C[C@H]1CN([C@@H](C)CO)C(=O)c2cccc(NC(=O)c3ccncc3)c2O[C@H]1CN(C)C(=O)Nc1ccc2c(c1)OCO2	none
C[C@@H]1CN([C@H](C)CO)C(=O)c2cc(NS(C)(=O)=O)ccc2O[C@@H]1CN(C)S(=O)(=O)c1ccc(Cl)cc1	none
COc1cc(-c2cnc3c(NC=O)cc(-c4ccc(C)cc4)cn23)cc(OC)c1OC	PGC1a acetyl up 89.1
O=C(Nc1ccc(F)cc1)N1C[C@@H]2N[C@H](C1)C2c1ccc(/C=C/c2ccccc2)cc1 (some centres undefined)	PGC1a acetyl up 58.8
Oc1ccc2ccccc2c1CN1CCCCC1	PGC1a acetyl up 104.4
CN(C)c1ccc(C(=O)NC2(N3CCC3=O)CCCC2)cc1	none
C=C(C(=O)c1ccccc1)C(C(=C)C(=O)c1ccccc1)c1ccc(OC)cc1	PGC1a acetyl up 160.3
COc1ccc(C(CC(=O)Nc2ccccn2)N2Cc3ccccc3C2=O)cc1 (centres undefined)	none
CCC(=O)N1CCN(c2ccc(Cl)cc2NC(=O)c2ccc([N+](=O)[O-])o2)CC1	PGC1a acetyl up 61.7
O=C(O)/C=C/c1cnc[nH]1	none
COc1ccc(S(=O)(=O)N(C)C[C@H]2Oc3cc(C4=CCCC4)ccc3S(=O)(=O)N([C@H](C)CO)C[C@@H]2C)cc1	none
CCCc1nnc(NC(=O)CN2CCOCC2)s1	PGC1a acetyl up 93.0
COc1ccc2c([N+](=O)[O-])c(N3CCCC3)[nH]c2c1	none
O=C(Nc1ccc(F)cc1)N1CC(=O)N2[C@@H](CO)[C@H](c3ccc(Br)cc3)[C@@H]2C1	none
C=CCc1ccc(OCCCCNC(C)CC)c(OC)c1 (centres undefined)	none
COc1cc(-c2cnc3c(NC=O)cc(-c4ccccc4Cl)cn23)cc(OC)c1OC	PGC1a acetyl up 101.9
Cc1cc(C(=O)NNC(=S)NCc2ccccc2)no1	none
COCCN(C)Cc1nc(C(c2ccccc2)c2ccccc2)no1	none
C[C@H]1CN([C@@H](C)CO)C(=O)Cc2cc(NS(=O)(=O)c3ccc(F)cc3)ccc2O[C@@H]1CN(C)C(=O)Nc1ccc2c(c1)OCO2	none
Cc1ccc(S(=O)(=O)N[C@@H]2CC[C@@H](CCNC(=O)c3ccccc3F)O[C@H]2CO)cc1	none
C[C@H]1CCCCO[C@H](CN(C)C(=O)Nc2cccc3ccccc23)[C@@H](C)CN([C@@H](C)CO)C(=O)c2cc(N(C)C)ccc2O1	PGC1a acetyl up 64.8
O=C(CCCc1nc(-c2ccccc2Cl)no1)NCc1cccnc1	PGC1a acetyl up 98.0
COC(=O)c1cc(Cl)c(NS(=O)(=O)c2ccccc2)cc1OC	none
